Measured values published in ChEMBL document CHEMBL4680130, “Substituted 4-phenylthiazoles: Development of potent and selective A, A and dual A/A adenosine receptor antagonists” (Eur J Med Chem, 2020).

Tests used:
Adenosine receptor A1 [1] = target: T1, Adenosine receptor A1 (Homo sapiens, UniProt P30542); assay: Displacement of [3H]CCPA from human adenosine receptor A1 expressed in CHO cell membranes incubated for 90 mins by radioligand competition assay; parameters: species or system Cell membrane
T1 sequence (P30542 whole entry): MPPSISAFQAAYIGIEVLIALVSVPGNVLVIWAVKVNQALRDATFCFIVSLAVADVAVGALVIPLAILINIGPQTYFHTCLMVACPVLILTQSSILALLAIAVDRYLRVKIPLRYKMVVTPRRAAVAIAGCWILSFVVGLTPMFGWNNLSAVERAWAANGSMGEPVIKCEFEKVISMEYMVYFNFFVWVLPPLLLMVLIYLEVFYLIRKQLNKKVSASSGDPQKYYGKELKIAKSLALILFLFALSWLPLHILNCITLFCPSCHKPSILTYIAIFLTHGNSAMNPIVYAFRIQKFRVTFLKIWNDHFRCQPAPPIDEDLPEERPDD

Adenosine receptor A1 [2] = target: T2, Adenosine receptor A1 (Rattus norvegicus, UniProt P25099); assay: Displacement of [3H]CCPA from adenosine receptor A1 in rat brain cortex membranes incubated for 90 mins by radioligand competition assay; assay type: cell membranes, Cell membrane
T2 sequence (P25099 whole entry): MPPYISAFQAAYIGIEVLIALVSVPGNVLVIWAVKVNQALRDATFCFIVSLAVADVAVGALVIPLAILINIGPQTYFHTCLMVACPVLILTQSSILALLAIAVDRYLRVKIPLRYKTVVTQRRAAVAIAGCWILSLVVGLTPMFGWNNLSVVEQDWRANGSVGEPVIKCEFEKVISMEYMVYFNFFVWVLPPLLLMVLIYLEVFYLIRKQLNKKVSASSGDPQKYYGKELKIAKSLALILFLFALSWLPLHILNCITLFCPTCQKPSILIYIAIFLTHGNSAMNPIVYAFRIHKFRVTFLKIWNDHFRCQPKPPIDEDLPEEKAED

Adenosine receptor A2a [3] = target: T3, Adenosine receptor A2a (Homo sapiens, UniProt P29274); assay: Displacement of [3H]MSX2 from human adenosine receptor A2A expressed in HEK293 cell membranes incubated for 30 mins by radioligand competition assay; parameters: species or system Cell membrane
Adenosine receptor A2a [4] = target: Adenosine receptor A2a (Rattus norvegicus, UniProt P30543); assay: Displacement of [3H]MSX2 from adenosine receptor A2A in rat brain striatum membranes incubated for 30 mins by radioligand competition assay; assay type: cell membranes, Cell membrane
Adenosine receptor A2b = target: T4, Adenosine receptor A2b (Homo sapiens, UniProt P29275); assay: Displacement of [3H]PSB-603 from human adenosine receptor A2B expressed in CHO cell membranes incubated for 75 mins by radioligand competition assay; parameters: species or system Cell membrane
T4 sequence (P29275 whole entry): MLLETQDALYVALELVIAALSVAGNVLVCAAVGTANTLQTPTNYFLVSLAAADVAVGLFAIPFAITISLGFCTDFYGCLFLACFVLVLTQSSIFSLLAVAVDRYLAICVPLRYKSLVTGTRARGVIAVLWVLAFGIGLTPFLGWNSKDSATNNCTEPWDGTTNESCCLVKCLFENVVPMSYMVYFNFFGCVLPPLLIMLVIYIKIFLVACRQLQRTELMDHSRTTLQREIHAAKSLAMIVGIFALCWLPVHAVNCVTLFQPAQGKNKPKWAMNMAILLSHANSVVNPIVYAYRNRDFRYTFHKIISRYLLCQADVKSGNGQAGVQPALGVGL

Adenosine receptor A3 [5] = target: T5, Adenosine receptor A3 (Homo sapiens, UniProt P0DMS8); assay: Displacement of [3H]PSB-11 from human adenosine receptor A3 expressed in CHO cell membranes incubated for 60 mins by radioligand competition assay; parameters: species or system Cell membrane
T5 sequence (P0DMS8 whole entry): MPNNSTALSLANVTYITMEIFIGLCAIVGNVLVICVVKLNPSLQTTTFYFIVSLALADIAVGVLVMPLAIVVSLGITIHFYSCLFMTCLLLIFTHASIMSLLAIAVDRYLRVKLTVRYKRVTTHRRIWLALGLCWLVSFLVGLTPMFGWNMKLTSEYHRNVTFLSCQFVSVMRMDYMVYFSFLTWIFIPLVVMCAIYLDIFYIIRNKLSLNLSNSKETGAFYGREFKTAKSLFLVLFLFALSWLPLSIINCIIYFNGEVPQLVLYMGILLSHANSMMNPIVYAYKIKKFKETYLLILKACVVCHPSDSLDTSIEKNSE

Adenosine receptor A1 [6] = target: T2, Adenosine receptor A1; assay: Displacement of [3H]DPCPX from rat brain cortical membrane A1AR in absence of GTP by scintillation counting analysis; assay type: cell membranes, Cortex, Cell membrane
Adenosine receptor A1 [7] = target: T2, Adenosine receptor A1; assay: Displacement of [3H]DPCPX from rat brain cortical membrane A1AR in presence of 100 uM of GTP by scintillation counting analysis; assay type: cell membranes, Cortex, Cell membrane
Adenosine receptor A1 [8] = target: T2, Adenosine receptor A1; assay: Displacement of [3H]CCPA from rat adenosine receptor A1 by radioligand competition assay
How it was run: (§1)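 A1 competition binding with [3H]CCPA, 0.5 nM. Membranes: CHO cells expressing human A1, or rat brain cortex. Membranes preincubated 20 min with adenosine deaminase (2 U/mL per mg protein). Incubation 90 min at rt in 50 mM Tris-HCl pH 7.4 with 2.5% final DMSO. Nonspecific binding defined by 10 µM 2-chloroadenosine. GF/B filtration, scintillation counting.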

Adenosine receptor A1 [9] = target: T2, Adenosine receptor A1; assay: Displacement of [3H]DPCPX from rat adenosine receptor A1 by radioligand competition assay
How it was run: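 Rat brain cortical membranes, [3H]DPCPX 0.4 nM. Nonspecific binding defined by 10 μM DPCPX. Curves run with and without 100 μM GTP. Incubation 90 min at rt in 50 mM Tris-HCl pH 7.4, after 20 min adenosine deaminase preincubation. Filtration, then scintillation counting. GTP shift is the IC50 with GTP divided by the IC50 without GTP.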

Adenosine receptor A3 [10] = target: T6, Adenosine receptor A3 (Rattus norvegicus, UniProt P28647); assay: Displacement of [3H]NECA from rat adenosine receptor A3 expressed in CHO cell membranes incubated for 60 mins by radioligand competition assay; parameters: species or system Cell membrane
T6 sequence (P28647 whole entry): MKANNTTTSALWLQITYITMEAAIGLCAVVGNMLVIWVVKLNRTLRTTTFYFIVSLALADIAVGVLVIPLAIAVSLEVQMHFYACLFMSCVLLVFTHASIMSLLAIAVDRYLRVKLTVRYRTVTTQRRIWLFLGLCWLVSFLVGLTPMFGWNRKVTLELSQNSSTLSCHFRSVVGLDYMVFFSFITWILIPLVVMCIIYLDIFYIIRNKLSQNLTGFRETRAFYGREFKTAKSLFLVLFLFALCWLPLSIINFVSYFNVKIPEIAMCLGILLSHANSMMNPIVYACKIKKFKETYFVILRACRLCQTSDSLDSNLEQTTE

[11] = target: T7, Adenosine receptor A2b (Homo sapiens) (UniProt P29275); assay: Displacement of [3H]PSB-603 from human adenosine receptor A2B expressed in CHO cell membranes at 0.1 uM incubated for 75 mins by radioligand competition assay relative to control; settings: Cell membrane
T7 sequence (whole entry): T4 sequence (P29275 whole entry)
How it was run: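 CHO membranes expressing human or rat A2B, [3H]PSB-603 0.3 nM. Nonspecific binding defined by 10 µM DPCPX. Preincubated 20 min with adenosine deaminase, then 75 min at rt in Tris-HCl pH 7.4 with 2.5% DMSO. Filters washed with ice-cold 50 mM Tris-HCl containing 0.1% BSA; scintillation counting.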

[12] = target: T8, Adenosine receptor A1 (Rattus norvegicus) (UniProt P25099); assay: Displacement of [3H]CCPA from adenosine receptor A1 in rat brain cortex membranes at 0.1 uM incubated for 90 mins by radioligand competition assay; settings: Cell membrane; how it was run: as §1
T8 sequence (whole entry): T2 sequence (P25099 whole entry)

[13] = target: Adenosine receptor A2a (Rattus norvegicus) (UniProt P30543); assay: Displacement of [3H]MSX2 from adenosine receptor A2A in rat brain striatum membranes at 0.1 uM incubated for 30 mins by radioligand competition assay relative to control; settings: Cell membrane
How it was run: (§2)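 A2A binding, [3H]MSX-2 1.0 nM. Membranes: rat brain striatum, or HEK293 cells expressing human A2A. Adenosine deaminase preincubation 20 min, then 30 min at rt in 50 mM Tris-HCl pH 7.4 with 2.5% DMSO. Nonspecific binding defined by 50 µM NECA. GF/B filtration, scintillation counting. Single-concentration percent inhibition, ≥3 experiments in duplicate or triplicate.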

[14] = target: T9, Adenosine receptor A3 (Rattus norvegicus) (UniProt P28647); assay: Displacement of [3H]NECA from rat adenosine receptor A3 expressed in CHO cell membranes at 0.1 uM incubated for 60 mins by radioligand competition assay relative to control; settings: Cell membrane
T9 sequence (whole entry): T6 sequence (P28647 whole entry)
How it was run: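 CHO membranes expressing rat A3, [3H]NECA 10 nM. Nonspecific binding defined by 100 µM R-PIA. Preincubated 20 min with adenosine deaminase, then 60 min at rt in 50 mM Tris-HCl pH 7.4 with 2.5% DMSO. GF/B filtration, scintillation counting.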

[15] = target: T10, Adenosine receptor A3 (Homo sapiens) (UniProt P0DMS8); assay: Displacement of [3H]PSB-11 from human adenosine receptor A3 expressed in CHO cell membranes at 0.1 uM incubated for 60 mins by radioligand competition assay; settings: Cell membrane
T10 sequence (whole entry): T5 sequence (P0DMS8 whole entry)
How it was run: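 CHO membranes expressing human A3, [3H]PSB-11 0.5 nM. Nonspecific binding defined by 100 µM R-PIA. Adenosine deaminase preincubation 20 min, then 60 min at rt in 50 mM Tris-HCl pH 7.4 with 2.5% DMSO. Filtered on GF/B, scintillation counted.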

Adenosine receptor A2a [16] = target: T3, Adenosine receptor A2a; assay: Displacement of [3H]MSX2 from human adenosine receptor A2A expressed in HEK293 cell membranes at 0.1 uM incubated for 30 mins by radioligand competition assay relative to control; settings: Cell membrane, in the assay text read “at 1 uM” for “at 0.1 uM”; how it was run: as §2
[17] = dose 1 µM, in the assay text read “1 uM” for “0.1 uM”

T3 sequence (P29274 whole entry): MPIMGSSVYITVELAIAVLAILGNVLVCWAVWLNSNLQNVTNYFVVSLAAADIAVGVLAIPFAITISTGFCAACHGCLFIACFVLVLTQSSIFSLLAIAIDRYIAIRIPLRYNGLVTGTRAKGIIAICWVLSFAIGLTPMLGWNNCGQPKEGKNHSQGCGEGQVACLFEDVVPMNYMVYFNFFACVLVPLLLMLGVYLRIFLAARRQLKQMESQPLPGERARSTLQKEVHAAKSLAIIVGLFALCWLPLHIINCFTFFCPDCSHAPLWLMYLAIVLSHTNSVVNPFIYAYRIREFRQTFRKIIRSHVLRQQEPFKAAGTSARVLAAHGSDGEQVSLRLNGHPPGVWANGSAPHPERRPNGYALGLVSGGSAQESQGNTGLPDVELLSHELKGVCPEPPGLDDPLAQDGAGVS
Chain of Adenosine receptor A2a (Rattus norvegicus) (P30543 whole entry): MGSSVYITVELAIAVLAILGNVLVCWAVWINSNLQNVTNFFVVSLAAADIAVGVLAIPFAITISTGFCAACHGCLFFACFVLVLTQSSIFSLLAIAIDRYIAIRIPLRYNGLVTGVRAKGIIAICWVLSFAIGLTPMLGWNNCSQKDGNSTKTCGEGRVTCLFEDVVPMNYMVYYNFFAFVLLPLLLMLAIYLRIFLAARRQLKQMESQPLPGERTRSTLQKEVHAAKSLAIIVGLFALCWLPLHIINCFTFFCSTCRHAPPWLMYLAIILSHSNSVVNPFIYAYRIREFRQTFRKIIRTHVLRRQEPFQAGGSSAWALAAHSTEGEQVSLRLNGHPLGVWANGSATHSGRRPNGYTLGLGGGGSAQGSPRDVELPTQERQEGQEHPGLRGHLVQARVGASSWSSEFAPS
Chain of Adenosine receptor A2a (Rattus norvegicus, UniProt P30543) (P30543 whole entry): as above

Compound	Ki (Adenosine receptor A1 [1])	Ki (Adenosine receptor A1 [2])	Ki (Adenosine receptor A2a [3])	Ki (Adenosine receptor A2a [4])	Ki (Adenosine receptor A2b)	Ki (Adenosine receptor A3 [5])	IC50 (Adenosine receptor A1 [6])	IC50 (Adenosine receptor A1 [7])	Ki (Adenosine receptor A1 [8])	Ki (Adenosine receptor A1 [9])	Ki (Adenosine receptor A3 [10])	inhibition [11]	inhibition ([12]; filed as antagonist)	inhibition [13]	inhibition [14]	inhibition ([15]; filed as antagonist, dose 0.1 µM)	inhibition (Adenosine receptor A2a [16])	inhibition [12]	inhibition [15, 17]
O=C(Nc1nc(-c2ccccc2)c(C(=O)c2ccc(F)cc2F)s1)c1ccccc1	55.3 nM	2.79 nM	77.7 nM	> 1000 nM	> 100 nM	67.8 nM	3.15 nM	3.14 nM	2.79 nM	2.93 nM									
COc1ccc(C(=O)Nc2nc(-c3ccccc3)c(-c3nc4ccccc4c(=O)n3-c3ccc(C)cc3)s2)cc1	> 1000 nM	> 1000 nM	> 1000 nM	> 1000 nM	> 100 nM	27.8 nM					> 10000 nM	2%	25%	15%	15%				
O=C(Nc1nc(-c2ccccc2)c(C(=O)c2ccc(Cl)cc2)s1)c1ccccc1	24.4 nM	0.939 nM	39.1 nM	1670 nM	> 100 nM	428 nM	0.0929 nM	0.0981 nM	0.939 nM	0.0867 nM									
Cc1ccc(C(=O)c2sc(NC(=O)c3ccco3)nc2-c2ccccc2)cc1	7.57 nM	0.348 nM	> 1000 nM	1210 nM	> 100 nM	42.2 nM	0.067 nM	0.084 nM	0.348 nM	0.0628 nM		2%							
O=C(Nc1nc(-c2ccccc2)c(-c2nc3ccccc3c(=O)n2-c2ccc(Cl)cc2)s1)c1ccccc1	> 1000 nM	> 1000 nM	> 1000 nM	> 1000 nM	> 100 nM	83.3 nM					> 10000 nM	12%	16%	7%	22%				
O=C(Nc1nc(-c2ccccc2)c(C(=O)c2ccc(F)cc2F)s1)c1ccco1	178 nM	6.69 nM	132 nM	73.3 nM	> 100 nM	124 nM						15%				100%			
O=C(Nc1nc(-c2ccccc2)c(-c2nc3ccccc3c(=O)n2-c2ccc(Cl)cc2)s1)c1ccco1	> 1000 nM	> 1000 nM	> 1000 nM	> 1000 nM	> 100 nM	48.3 nM					607 nM	1%		14%			8%	24%	
COc1ccc(C(=O)Nc2nc(-c3ccccc3)c(C(=O)c3ccc(OC)cc3)s2)cc1	13.6 nM	1.77 nM	> 1000 nM	> 1000 nM	> 100 nM	> 1000 nM								16%					37%
COc1ccc(C(=O)Nc2nc(-c3ccccc3)c(C(=O)c3ccc(F)cc3F)s2)cc1	> 1000 nM		> 1000 nM	> 1000 nM	> 100 nM	> 1000 nM						0%	54%	16%			14%		24%
